Results as given in ChEMBL document CHEMBL1124794, “Synthesis, chemistry, and antineoplastic activity of alpha-halopyridinium salts: potential pyridone prodrugs of acylated vinylogous carbinolamine tumor inhibitors” (J Med Chem, 1990).
Several values for one entry are separate records, joined by “and”; a condition that tells them apart may be missing. Identical values can stand only once.

What was measured:
[1] = Effect of pH on the hydrolysis of pyridinium Moity in 0.05 M buffer concentration at the pH 8.0; format: ADME
In short: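 Pyridinium salt in 0.05 M phosphate buffer, pH 6.0–8.0 (set by pH meter), ionic strength 0.25 M, 25 °C. Decrease in the pyridinium UV absorbance maximum followed over time to give pseudo-first-order kobs and half-life.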

[2] = Effect of Ionic strength (0.50 M NaCl)on the hydrolysis of pyridinium Moity in 0.02 M buffer concentration, pH 7.4,25 degree C; format: ADME
In short: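 Pyridinium salt in 0.02 M phosphate buffer, pH 7.4, 25 °C, with NaCl varied 0.10–1.0 M. Loss of the pyridinium chromophore's UV absorbance maximum (conversion to pyridone) followed over time. Pseudo-first-order kobs and half-life derived from that decay.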

[3] = Half life at the buffer concentration of 0.10 M.; format: ADME
In short: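 α-Fluoropyridinium hydrolysis to pyridone in phosphate buffer at 0.02, 0.05 or 0.10 M, pH 6.5 or 8.0, ionic strength […] °C. Pyridinium UV absorbance maximum followed with time to give pseudo-first-order kobs and half-life.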

[4] = tested on: L1210; test: In vivo activity against murine L1210 tumor system at the dose of 50 mg/kg, activity expressed as KE; format: functional, Mus musculus
In short: (§1)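 L1210 lymphocytic leukemia: ascitic fluid with ca. 10^6 cells injected ip into CD2F1 mice. Dosing started 24 h after inoculation and was repeated daily for five doses in total, from solutions or suspensions made fresh each day. Toxicity day survivors were scored on day 5. Body weight difference is day 5 minus day 1. %T/C is based on median survival time versus controls.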

[5] = In vivo activity against murine M5076 tumor system at the dose of 25 mg/kg, activity expressed as %T/C.; format: functional, Mus musculus
In short: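 M5076: ascitic fluid with ca. 10^6 cells inoculated ip into CD2F1 mice. Dosing started 24 h after inoculation and was then given every 4 days for four doses in total, from solutions or suspensions made fresh each day. Toxicity day survivors were scored on day 5. Body weight difference is day 14 minus day 1. %T/C is based on median survival time versus controls.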

[6] = tested on: P388; test: In vivo activity against P388 Lymphocytic Leukemia in CD2F1 mice at the dose of 100 mg/kg, activity expressed as TDS; 1/6; format: functional, Mus musculus
In short: (§2)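 CD2F1 mice were inoculated with ascitic fluid holding ca. 10^6 P388 cells. Drug was given daily from 24 h after inoculation, from solutions or suspensions made fresh each day, some as a saline suspension. TDS is survivors/initial animals on day 5. BWD is body weight on day 5 minus day 1. %T/C compares median survival of treated and control mice.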

[7] = In vivo activity against murine M5076 tumor system at the dose of 50 mg/kg, activity expressed as body weight difference; format: functional, Mus musculus
[8] = Effect of pH on carbamate hydrolysis in 0.05 M buffer concentration at the pH 4.0, 25 degree C.; format: ADME
In short: (§3)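 Bis-carbamate in acetonitrile–water (1:1; buffer added to a 0.5 mg/mL acetonitrile solution), 0.05 M buffer, ionic strength 0.136 (KCl), 25 ± 0.1 °C. Buffers: phosphate pH 2.0; citrate pH 3.0–3.5; succinate pH 4.0; acetate pH 5.0; phosphate pH 6.0–8.0; borate pH 9.0; carbonate pH 10.0. HPLC bis-carbamate peak-area loss, ln(area0/areat) vs time slope = kobs. Duplicates averaged.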

[9] = Effect of phosphate buffer on carbamate hydrolysis in acetonitrile-water at the concentration of 0.025 M on pH 7.4, 25 degree C.; format: ADME
In short: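 Bis-carbamate in acetonitrile–water (1:1), 25 ± 0.1 °C. Citrate buffer at pH 3.0 or phosphate buffer at pH 7.4, at 0.01, 0.025 or 0.05 M, ionic strength 0.136 (KCl). Kinetics followed by HPLC as the decrease in bis-carbamate peak area. The regression slope of ln(area0/areat) vs time gave pseudo-first-order kobs. Duplicates averaged.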

[10] = Half life at the concentration of 0.05 M.; format: ADME
[11] = Half life at the pH 10.0; format: ADME; settings: buffer; in short: as §3
[12] = Half life at the pH 3.5; format: ADME; settings: buffer; in short: as §3
[13] = tested on: L1210; test: In vivo activity against murine L1210 tumor system at the dose of mg/kg, activity expressed as %T/C.; format: functional, Mus musculus; in short: as §1
[14] = tested on: L1210; test: In vivo activity against murine L1210 tumor system at the dose of 166.7 mg/kg, activity expressed as TDS; 5/6; format: functional, Mus musculus; in short: as §1
[15] = In vivo activity against murine M5076 tumor system at the dose of 60 mg/kg, activity expressed as body weight difference; T-C; format: functional, Mus musculus
[16] = tested on: P388; test: In vivo activity against P388 Lymphocytic Leukemia in CD2F1 mice at the dose of 200 mg/kg, activity expressed as body weight difference; T-C; format: functional, Mus musculus; in short: as §2
[17] = tested on: P388; test: In vivo activity against P388 Lymphocytic Leukemia in CD2F1 mice at the dose of 25 mg/kg, activity expressed as KE; format: functional, Mus musculus

Row | K obs [1] | K obs [2] | T1/2 [3] | K obs [8] | K obs [9] | half-life [10] | half-life [11] | half-life [12] | Compound | KE [4] | T/C [5] | TDS [6] | BWD [7] | T/C [13] | TDS [14] | BWD [15] | BWD [16] | KE [17]
1 | 0.052 min⁻¹ | 0.011 min⁻¹ | 50.3 min and 19.25 min | – | – | – | – | – | CC(C)NC(=O)OCc1c(COC(=O)NC(C)C)c(-c2cc[n+](C)c(F)c2)n2c1CCC2.[I-] | -1.94 | 104% | 1 | 1.4 g | – | – | – | – | –
2 | – | – | – | 0.0149 min⁻¹ | 0.0134 min⁻¹ | 22.8 min | 52.3 min | 32.5 min | CC(C)NC(=O)OCc1c(COC(=O)NC(C)C)c(-c2ccn(C)c(=O)c2)n2c1CCC2 | – | – | – | – | 135% | 5 | 0.9 g | -1.4 g | -0.5
